These results are taken from ChEMBL document CHEMBL1139173, “Novel selective human mitochondrial kinase inhibitors: design, synthesis and enzymatic activity” (Bioorg Med Chem, 2007).

Series [1] concerns the target T1, Thymidine kinase, cytosolic (Homo sapiens, UniProt P04183).
T1 sequence (P04183 whole entry): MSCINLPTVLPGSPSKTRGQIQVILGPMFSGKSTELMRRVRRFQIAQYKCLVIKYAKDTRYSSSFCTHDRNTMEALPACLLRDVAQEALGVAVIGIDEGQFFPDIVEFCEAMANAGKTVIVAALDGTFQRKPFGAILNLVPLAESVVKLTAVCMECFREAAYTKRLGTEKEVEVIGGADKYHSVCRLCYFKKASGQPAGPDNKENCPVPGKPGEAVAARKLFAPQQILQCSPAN
Kind of series: Inhibition of human TK1 assessed as [methyl-3H]dThd phosphorylation. In short, it runs like this: (§1)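 Purified recombinant GST-fusion kinases (from pGEX-5X-1 cDNAs) assayed in 50 mM Tris–HCl pH 8.0, 2.5 mM MgCl₂, 10 mM DTT, 0.5 mM CHAPS, 3 mg/mL BSA, 2.5 mM ATP, 0.25 µCi [methyl-³H]dThd (2 µM), ± varying inhibitor levels, 37 °C for 30 min. Reactions spotted on DE-81 filter disks, washed, and counted by scintillation. IC50 is the concentration halving dThd phosphorylation.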

In another series the target is T2, Deoxynucleoside kinase (Drosophila melanogaster, UniProt Q9XZT6).
T2 sequence (Q9XZT6 whole entry): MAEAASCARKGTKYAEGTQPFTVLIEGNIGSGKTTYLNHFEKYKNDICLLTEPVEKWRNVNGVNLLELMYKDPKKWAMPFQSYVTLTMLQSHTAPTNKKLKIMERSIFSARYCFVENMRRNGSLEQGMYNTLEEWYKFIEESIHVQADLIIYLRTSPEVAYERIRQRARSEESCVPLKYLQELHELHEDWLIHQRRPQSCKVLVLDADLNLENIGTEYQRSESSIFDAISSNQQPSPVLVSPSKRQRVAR
As to the kind of experiment: Inhibition of Drosophila melanogaster dNK assessed as [methyl-3H]dThd phosphorylation. Summed up: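 Purified recombinant enzyme expressed as a GST fusion. Mix: 50 mM Tris–HCl pH 8.0, 2.5 mM MgCl2, 10 mM DTT, 0.5 mM CHAPS, 3 mg/mL BSA, 2.5 mM ATP, 2 µM [methyl-3H]dThd (0.25 µCi). Incubated 37 °C, 30 min, with varied inhibitor levels. Aliquots spotted on DE-81 disks, washed, scintillation-counted.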

Series [2] deals with T3, Thymidine kinase (Human alphaherpesvirus 1, UniProt Q9QNF7).
T3 sequence (Q9QNF7 whole entry): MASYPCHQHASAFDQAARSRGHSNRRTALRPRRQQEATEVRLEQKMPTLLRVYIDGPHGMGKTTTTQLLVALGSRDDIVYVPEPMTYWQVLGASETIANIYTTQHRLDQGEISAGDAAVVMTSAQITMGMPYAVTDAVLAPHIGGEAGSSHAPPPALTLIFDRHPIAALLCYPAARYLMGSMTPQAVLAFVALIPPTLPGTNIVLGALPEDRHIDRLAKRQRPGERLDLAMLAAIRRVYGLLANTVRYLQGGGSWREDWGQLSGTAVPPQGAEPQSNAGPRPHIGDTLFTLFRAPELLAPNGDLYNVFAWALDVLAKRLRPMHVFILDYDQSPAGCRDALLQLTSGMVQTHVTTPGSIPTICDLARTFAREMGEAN
As to the kind of experiment: Inhibition of HSV1 TK assessed as [methyl-3H]dThd phosphorylation. In short, it runs like this:
as §1

Series [3] has as its target T4, Thymidine kinase (Varicella-zoster virus (strain Dumas) (HHV-3) (Human herpesvirus 3), UniProt P09250).
T4 sequence (P09250 whole entry): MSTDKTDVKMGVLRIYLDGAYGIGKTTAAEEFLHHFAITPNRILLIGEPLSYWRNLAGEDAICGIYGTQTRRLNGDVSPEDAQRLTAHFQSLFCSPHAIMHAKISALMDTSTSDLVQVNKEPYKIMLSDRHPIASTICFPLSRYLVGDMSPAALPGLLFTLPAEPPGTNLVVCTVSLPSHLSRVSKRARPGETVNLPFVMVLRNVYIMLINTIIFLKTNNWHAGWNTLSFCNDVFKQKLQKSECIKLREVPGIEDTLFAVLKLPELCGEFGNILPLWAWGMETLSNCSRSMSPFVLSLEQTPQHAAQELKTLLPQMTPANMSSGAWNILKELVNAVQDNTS
Kind of series: Inhibition of VZV TK assessed as [methyl-3H]dThd phosphorylation. Details: species or system Human alphaherpesvirus 3.

Series [4] has as its target T5, Thymidine kinase 2, mitochondrial (Homo sapiens, UniProt O00142).
T5 sequence (O00142 whole entry): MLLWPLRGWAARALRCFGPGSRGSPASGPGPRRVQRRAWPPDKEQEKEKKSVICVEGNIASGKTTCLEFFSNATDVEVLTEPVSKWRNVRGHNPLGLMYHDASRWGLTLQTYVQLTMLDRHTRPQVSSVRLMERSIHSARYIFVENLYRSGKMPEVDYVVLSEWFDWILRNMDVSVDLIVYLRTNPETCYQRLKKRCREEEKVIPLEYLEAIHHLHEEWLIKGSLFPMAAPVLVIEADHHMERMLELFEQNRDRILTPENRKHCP
Kind of series: Inhibition of human TK2 assessed as [methyl-3H]dThd phosphorylation. In short, it runs like this: as §1

Series [5] can be described thus: Toxicity against human fibroblast cells assessed as alteration of mitochondrial function up to 60 uM. It is filed as cell-based. In short, it runs like this:
(§2)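 Primary fibroblasts from healthy-volunteer forearm skin biopsies were used stationary. They were kept at 37 °C in 5% CO₂ in one of two media: permissive DMEM UP (4.5 g/l glucose, 10% FCS, 50 µg/ml uridine) or restrictive GAL (glucose-free RPMI, 50 µM galactose, 10% dialyzed FCS). Cells were exposed to a range of concentrations for 1 week. Viability was counted by trypan blue exclusion.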

In series [6] the test system is Fibroblast. Kind of series: Decrease in nuclear DNA in human fibroblasts at 100 uM. Also noted: scale not given: the % may be the effect or the level left. It is filed as functional.
The species named for the next series is Homo sapiens. Kind of series: Inhibition of human fibroblast mitochondrial cytochrome c oxidase. In short, it runs like this:
(§3)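 Stationary normal skin fibroblasts were exposed to various concentrations for one week in permissive medium (glucose, uridine, 10% FCS). Cytochrome c oxidase (complex IV) and succinate dehydrogenase (complex II) activities were then assayed. COX/SDH ratios were calculated, with SDH as the mtDNA-independent control.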

The subject of series [7] is Fibroblast. As to the kind of experiment: Decrease in cytochrome c oxidase to succinate dehydrogenase ratio in human fibroblasts. It is filed as functional, cell-based. Summed up:
as §3

Series [8] is described as follows: Toxicity assessed as inhibition of mitochondrial function in human fibroblasts above 100 uM. It is filed as cell-based. The following applies: fibroblast. Summed up:
as §2

The target in series [9] is T5, Thymidine kinase 2, mitochondrial. Kind of series: Inhibition of human fibroblast mitochondrial TK2 using dCyd substrate. In short, it runs like this: (§4)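 Done on mitochondria isolated from human fibroblasts rather than on recombinant enzymes. TK2 activity was measured with dThd or dCyd as substrate. dGK activity was measured as a control. Read-out was IC50.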
For series [10], the target named is Deoxyguanosine kinase, mitochondrial (Homo sapiens) (UniProt Q16854). Kind of series: Inhibition of human fibroblast mitochondrial deoxyguanosine kinase.
Series [11] has as its target T6, Deoxyguanosine kinase, mitochondrial (Homo sapiens, UniProt Q16854).
T6 sequence (Q16854 whole entry): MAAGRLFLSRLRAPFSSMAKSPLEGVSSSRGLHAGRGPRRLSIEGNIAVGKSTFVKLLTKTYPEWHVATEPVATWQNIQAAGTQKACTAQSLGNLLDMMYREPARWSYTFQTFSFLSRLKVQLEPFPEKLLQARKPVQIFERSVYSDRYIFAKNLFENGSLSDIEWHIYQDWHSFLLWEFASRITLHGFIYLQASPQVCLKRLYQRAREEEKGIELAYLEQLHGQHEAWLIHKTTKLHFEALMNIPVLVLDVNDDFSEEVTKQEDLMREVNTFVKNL
Kind of series: Inhibition of human fibroblast mitochondrial deoxyguanosine kinase. Summed up: as §4

For series [12], the target named is T5, Thymidine kinase 2, mitochondrial. Kind of series: Inhibition of human fibroblast mitochondrial TK2 using dThd substrate. Summed up:
as §4

Series [13] can be described thus: Toxicity against human fibroblast cells assessed as alteration of cellular viability upto 60 uM. It counts as cell-based. Summed up:
as §2

Series [14] is described as follows: Toxicity assessed as inhibition of mitochondrial function in normal fibroblasts upto 100 uM. It is filed as cell-based. The following applies: human, fibroblast. Summed up: as §2

The source made the active and inactive calls. The calls are words filed in the database; no cut-off is given here.

For the molecule `NCCCCCC(=O)O[C@H]1[C@H](O)[C@@H](CO)O[C@H]1n1cc(/C=C/Br)c(=O)[nH]c1=O`, the IC50 is more than 500 µM in [1]; more than 500 µM at Deoxynucleoside kinase; 322 µM at Thymidine kinase [2]; 94 µM at Thymidine kinase [3]; more than 500 µM in series [4].
With `Nc1nc2c(ncn2[C@@H]2O[C@H](CO)[C@@H](O)[C@@H]2O)c(=O)[nH]1`, the IC50 (in series [1]; at Deoxynucleoside kinase; on Thymidine kinase [2]; on Thymidine kinase [3]; in [4]) was more than 500 µM throughout.
Turning to `CCCCCCCC(=O)Nc1nc2c(ncn2[C@@H]2O[C@H](CO)[C@@H](O)[C@@H]2OC(=O)CCCCCCC)c(=O)[nH]1`, the IC50 (in [1]; at Deoxynucleoside kinase; on Thymidine kinase [2]; on Thymidine kinase [3]; in series [4]) was more than 500 µM in each case.
Regarding `Cc1cn([C@@H]2O[C@H](CO)[C@@H](O)[C@@H]2OCc2ccccc2)c(=O)[nH]c1=O`, the IC50 in [1] is more than 1000 µM; at Deoxynucleoside kinase it was more than 1000 µM; at Thymidine kinase [2] it was more than 1000 µM; on Thymidine kinase [3], more than 1000 µM; in [4], 801 µM.
For the molecule `CCCCC(=O)O[C@H]1[C@H](O)[C@@H](CO)O[C@H]1n1cnc2c(=O)[nH]c(N)nc21`, the IC50 (in series [1]; at Deoxynucleoside kinase; on Thymidine kinase [2]; on Thymidine kinase [3]; in series [4]) was more than 500 µM throughout.
Consider `CCCCCCCCCC(=O)O[C@H]1[C@H](O)[C@@H](CO)O[C@H]1n1cc(/C=C/Br)c(=O)[nH]c1=O`, for which the Activity result in series [5] is “Not Active”; in the series on Fibroblast [6] it was 50%; in series [8], “Toxic”; in series [13], “Non-toxic”; in series [14], “Active”. Moreover, the outcome in the series filed under Homo sapiens and in the series with Fibroblast [7] was Active. Further, the IC50 in series [9] is 97 µM; in series [10] it was more than 1000 µM; at Thymidine kinase [2] it was more than 1000 µM; in series [11] it was more than 1000 µM; in [12] it was 40 µM.
With `NCCCC(=O)O[C@H]1[C@H](O)[C@@H](CO)O[C@H]1n1cc(/C=C/Br)c(=O)[nH]c1=O`, the IC50 is more than 500 µM in series [1]; 160 µM on Deoxynucleoside kinase; 17 µM at Thymidine kinase [2]; 3.6 µM on Thymidine kinase [3]; 187 µM in series [4].
With `CCCCCCCC(=O)O[C@H]1[C@H](O)[C@@H](CO)O[C@H]1n1cc(C)c(=O)[nH]c1=O`, the IC50 is more than 1000 µM in series [1]; more than 1000 µM on Deoxynucleoside kinase; more than 1000 µM on Thymidine kinase [2]; more than 1000 µM on Thymidine kinase [3]; 120 µM in series [4].
Regarding `CCCCCCCCn1c(=O)c(C)cn([C@@H]2O[C@H](CO)[C@@H](O)[C@@H]2O)c1=O`, the IC50 (in [1]; on Deoxynucleoside kinase; on Thymidine kinase [2]; on Thymidine kinase [3]; in [4]) was more than 500 µM each time.

In general, IC50 refers to the concentration at which inhibition is half-maximal.
